# proKLK7 act: activates the human kallikrein-7 zymogen | purified proKLK7, EDANS-DABCYL substrate fluorescence; 100% is mature enzyme control, 0% vehicle | P49862 | actives 0.9% (n = 370,000) | activation, % at 7 µM;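 active = activation above the mean of all tested compounds plus 3 SD, computed per campaign excluding outliers beyond control limits, cut at about 13% in these data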
# CendR NRP1 mod: NRP-1/CendR interaction modulation. actives 0.85% (n = 360,000). FAM-RPARPAR peptide binding to NRP-1, fluorescence polarization. O14786. inhibition, % at 25 µM;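 active = inhibition or corrected inhibition above about 18%, plus a signal ratio from 0.5 to 1.5, limit read from the data, passing the limit was not always enough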
# Target sequence (O14786 whole entry, looked up): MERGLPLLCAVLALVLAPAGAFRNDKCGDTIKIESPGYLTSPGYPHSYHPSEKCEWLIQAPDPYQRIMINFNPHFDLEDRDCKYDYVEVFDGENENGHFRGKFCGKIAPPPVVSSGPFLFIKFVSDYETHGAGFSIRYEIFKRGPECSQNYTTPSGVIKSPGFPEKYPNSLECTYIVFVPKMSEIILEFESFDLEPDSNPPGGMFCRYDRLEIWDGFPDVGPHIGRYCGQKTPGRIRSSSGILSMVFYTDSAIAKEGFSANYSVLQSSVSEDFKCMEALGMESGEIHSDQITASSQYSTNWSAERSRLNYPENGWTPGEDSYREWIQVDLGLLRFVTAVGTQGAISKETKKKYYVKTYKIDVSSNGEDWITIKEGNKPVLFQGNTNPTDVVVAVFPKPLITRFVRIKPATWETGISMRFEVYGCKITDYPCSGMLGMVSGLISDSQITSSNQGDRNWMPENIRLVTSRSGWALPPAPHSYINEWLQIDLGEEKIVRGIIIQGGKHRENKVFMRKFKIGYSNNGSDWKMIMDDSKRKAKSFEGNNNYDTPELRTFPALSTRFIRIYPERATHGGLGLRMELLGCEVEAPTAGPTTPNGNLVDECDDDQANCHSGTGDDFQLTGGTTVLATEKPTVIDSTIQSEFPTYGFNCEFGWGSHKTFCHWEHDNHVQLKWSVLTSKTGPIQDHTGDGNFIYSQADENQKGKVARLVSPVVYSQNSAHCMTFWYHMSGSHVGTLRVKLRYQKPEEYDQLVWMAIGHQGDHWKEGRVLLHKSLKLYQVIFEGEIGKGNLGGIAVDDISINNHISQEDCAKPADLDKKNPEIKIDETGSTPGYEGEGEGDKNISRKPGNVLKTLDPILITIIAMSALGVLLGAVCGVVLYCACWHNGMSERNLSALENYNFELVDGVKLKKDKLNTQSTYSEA
# CRFR2-BP antag: CRF-BP/CRF-R2 complex antagonism; HEK293 CRF-R2/CRF-BP, CRF-induced calcium fluorescence; inhibition, % at 11.8 µM; actives 0.59% (n = 350,000);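 active = inhibition of the ligand-induced calcium signal above about 50% at the single tested concentration, limit read from the data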
# Tn7 DDE FP: disrupts Tn7 cyclic peptide binding to fibrin D-Dimer-E complex. inhibition, % at 8.3 µM. FP displacement of FITC-Tn7 peptide from fibrin DD(E); 0% = median of compound wells per plate. actives 0.13% (n = 370,000);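 active = inhibition above the mean of compounds falling within the control limits plus 3 SD of them, cut at about 14% in these data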;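 note: 0% = plate median of compound wells and 100% = 10 µM Aha-Tn7 peptide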
#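 Assay system: Fibrin-DD(E) protein isolated from polymerized human fibrin clots; read-out basis: percent inhibition; medium: Tris/NaCl/CaCl2 buffer, pH 7.8; signal: FP measurement; incubation: 10 min plus 3 h, room temperature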
# Tn6 DDE FP: inhibitors of Tn6 peptide binding to human fibrin DD(E) | Fibrin DD(E) TRITC-Tn6 fluorescence polarization displacement | inhibition, % at 8.3 µM | actives 0.21% (n = 370,000);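 active = inhibition above a per-campaign cutoff: mean of compounds within control limits plus 3 SD, cut at about 15% in these data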;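 note: 0% = median of all compound wells on the plate and 100% = blocking peptide control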
# CRFR2-BP ag: CRF-BP/CRF-R2 complex agonism. actives 0.46% (n = 350,000). HEK293 CRF-R2/CRF-BP, calcium dye fluorescence (FLIPR); percent of saturating CRF peptide response. activation, % at 13.2 µM. AID 588473;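 active = activation of at least 50%, plus an integration ratio under a set limit after plate pattern correction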;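 note: plate controls were neutral control wells without compound for no effect and CRF at EC100 for full effect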
# Starred values were filed as active, the others as inactive; x = not tested or not shown. An excerpt weighted towards active compounds, which were near 2.9% of everything screened.
SMILES,proKLK7 act,CendR NRP1 mod,CRFR2-BP antag,Tn7 DDE FP,Tn6 DDE FP,CRFR2-BP ag
COC(=O)C1=C(C)N(Cc2cccc(C(F)(F)F)c2)C(=NCc2ccc(OC)cc2)NC1c1cccc(F)c1 (stereo not drawn),0,x,x,7,4,x
CCCSc1nc(C)c2cc(C)cc(C)c2n1,-1,-3,-13,-2,7,-1
CCOC(=O)C1=NN(C(=O)c2ccccc2)C(O)(c2ccc(C)cc2)C1 (stereo not drawn),0,-3,-4,-8,1,105*
Cc1cccn2c(=O)c3cc(C(=O)N4CCCC(C)C4)sc3nc12 (stereo not drawn),1,-5,-6,3,-8,-1
COc1ccc(C(=O)COC(=O)CCNS(=O)(=O)c2ccc(NC(C)=O)cc2)c(OC)c1,0,-3,51*,2,-3,1
CSc1nsc2nc(=O)c(/C=C3\C(C)=Nc4ccc(C)cc43)c(N)n12,-1,-18,18,-2,-3,-1
CCC(C)NC(=O)C1CCN(S(=O)(=O)c2ccc3[nH]c(=O)oc3c2)CC1 (stereo not drawn),1,x,x,3,-2,x
O=S(=O)(NCC1(N2CCOCC2)CCCCC1)c1ccccc1Cl,0,-4,2,-5,-2,0
CCN(CC)C(=O)CSc1ncnc2c1nnn2-c1ccc(F)cc1,0,3,4,-3,4,-2
CCC1CCCCN1C(=O)c1cc2c(=O)n3cccc(C)c3nc2s1 (stereo not drawn),x,9,12,x,x,0
COC(=O)[C@]12C[C@H](CC(=O)NCc3ccc(OC)c(OC)c3)C(=O)N(Cc3ccccc3)C1=C[C@H](C(C)(C)C)O[C@@H]2C,0,x,x,11,1,x
Cc1c2cc(O)c(=O)cc-2oc2cc(O)c(O)cc12,-5,132,-22,15*,1,18
Cc1cc(NC(=O)CCC(=O)N(Cc2cccs2)C(C)(C)C(=O)NC2CCCCC2)no1,-1,20*,2,-1,10,0
CCOC(=O)C1=NN(C(=O)c2ccc(OC)cc2)C(O)(c2ccc(Cl)cc2)C1 (stereo not drawn),-1,-8,-4,-11,-2,80*
O=[N+]([O-])c1ccc(-c2nc3ccc([N+](=O)[O-])cc3[nH]2)cc1,0,36*,25,-4,12,41
O=c1cc(-c2ccccc2Cl)oc2c(NS(=O)(=O)c3cc(Cl)cc(Cl)c3O)ccc(O)c12,x,-50,4,x,x,81*
Cn1c(COc2ccccc2)nnc1SCC(=O)c1cccc([N+](=O)[O-])c1,0,-3,59*,7,-2,1
O=C(NC1CC1)C1CCCN1C(=O)NC1CCCCC1 (stereo not drawn),0,0,5,-7,-2,-2
Cc1cccc(OCC(=O)N2CCC3(CC2)CC(=O)c2ccccc2O3)c1,0,3,-7,-2,13,0
COc1ccccc1C1C(C(=O)c2sc(C)nc2C)=C(O)C(=O)N1CCN1CCOCC1 (stereo not drawn),1,2,94*,-1,-7,-2
O=C(CCc1ccccc1)NNC(=S)NC(=O)c1ccc(Cl)cc1,x,x,13,x,x,99*
Cc1ccc(-n2nnnc2CNC(=O)C2CC(=O)N(c3ccccc3)C2)cc1C (stereo not drawn),0,28*,10,-6,0,0
O=c1c2cc(N3CCOCC3)ccc2[nH]c(=S)n1Cc1cccc(Cl)c1,-1,-8,-17,-2,0,3
FC(F)(F)c1ccccc1CN1CCCc2nc(-c3ccc(Br)cc3)ccc21,-3,x,x,5,6,x
CCOCCCN(CC(=O)NC1CCCC1)C(=O)C(=O)Nc1ccc2c(c1)OCCO2,0,0,97*,5,1,0
CCSc1nnc(NC(=O)C(CC)(C(F)(F)F)C(F)(F)F)s1,0,-9,56*,-1,1,31
COc1ccccc1-c1coc2cc(O)cc(O)c2c1=O,0,3,10,-4,-9,-2
